Bioassay records (PubChem BioAssay)
Rows were chosen to be rich in hits. Some 3% of all compounds tested hit in one or more screens of this group.
SENP8 block-1 – inhibitors of human SENP8 protease | AID 2540 | 330,000 tested, 1.2% active | purified SENP8, Z-RLRGG-aminoluciferin cleavage, luminescence | inhibition, % at 10 µM; in the data active means inhibition above about 50%
SENP6 block – SENP6 protease inhibition; Q9GZR1; Recombinant SENP6 catalytic domain, aminoluciferin luminescence; inhibition, % at 10 µM; 330,000 tested, 1.8% active; AID 2599;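 active means inhibition above about 50% at the single tested dose, limit read from the data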;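 further: plate controls were DMSO wells with enzyme for no effect and DMSO wells lacking enzyme for full effect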
Apaf1 inhib – human Apaf-1 inhibition | O14727 | reconstituted apoptosome caspase-3 activity, DEVD-Rh110 fluorescence | inhibition, % at 20 µM | 330,000 tested, 0.71% active | AID 489030; active means inhibition of at least 40% at 20 µM;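 further: plate controls were DMSO wells for no effect and DEVD-CHO caspase inhibitor wells for full effect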
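Material: reconstituted apoptosome with Apaf-1, cytochrome c, caspase-9, procaspase-3, dATP. Technique: Rh110 fluorescence intensity. Buffer or medium: pH 7.5 Hepes buffer with CHAPS, BSA, DTT. Times: 30 min plus 50 min, RT.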
UBC13 inh – blocks human UBC13 polyubiquitin chain formation; P61088; TR-FRET; inhibition, % at 20 µM; 330,000 tested, 0.47% active; AID 485273; in the data active means inhibition above about 45%, passing the limit was not always enough
Target sequence (P61088 whole entry, looked up): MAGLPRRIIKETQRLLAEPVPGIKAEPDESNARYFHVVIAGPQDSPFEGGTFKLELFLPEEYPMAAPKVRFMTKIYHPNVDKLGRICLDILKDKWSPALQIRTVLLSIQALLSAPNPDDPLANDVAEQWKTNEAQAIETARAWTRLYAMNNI
SENP8 block-2 – blocks human SENP8 cleavage of Nedd8 substrate; AID 602440; 360,000 tested, 0.64% active; Q96LD8; inhibition, % at 20 µM; recombinant SENP8, Nedd8 substrate fluorescence; in the data active means inhibition mostly above about 40%, no sharp cut-off; inactive means mostly below about 27%
SENP7 inh – inhibitors of human SENP7 protease; Q9BQF6; recombinant SENP7, Z-RLRGG-aminoluciferin luminescence, 40 min; inhibition, % at 5 µM; 330,000 tested, 1.5% active;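 active means inhibition above about 50% at the single test dose, limit read from the data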;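 further: plate controls were DMSO with enzyme for no effect and no enzyme buffer wells for full effect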
Target sequence (Q9BQF6 706-1050 limits assumed): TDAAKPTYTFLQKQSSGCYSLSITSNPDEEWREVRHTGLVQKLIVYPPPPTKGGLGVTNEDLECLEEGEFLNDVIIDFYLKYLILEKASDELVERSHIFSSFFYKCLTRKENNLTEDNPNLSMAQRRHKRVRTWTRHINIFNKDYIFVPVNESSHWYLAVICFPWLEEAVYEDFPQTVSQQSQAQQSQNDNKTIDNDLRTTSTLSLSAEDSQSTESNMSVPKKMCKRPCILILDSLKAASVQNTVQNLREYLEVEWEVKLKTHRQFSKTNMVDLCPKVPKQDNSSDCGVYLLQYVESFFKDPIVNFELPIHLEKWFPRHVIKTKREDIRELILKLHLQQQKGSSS
SENP8 conf – human SENP8 inhibition, confirmed; shares compounds with SENP7 inh; Recombinant SENP8, Z-RLRGG-aminoluciferin luminescence, 60 min; inhibition, % at 12.5 µM; 6,200 tested, 40% active; AID 488912;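 active means mean inhibition across replicates above about 50%, limit read from the data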
SENP6 confirm – confirmation of human SENP6 protease inhibitors; 6,200 tested, 58% active; recombinant SENP6, Z-RLRGG-aminoluciferin luminescence; inhibition, % at 12.5 µM; shares compounds with SENP7 inh
SENP7 conf – confirmation of human SENP7 protease inhibitors; shares compounds with SENP7 inh; recombinant SENP7, Z-RLRGG-aminoluciferin luminescence, 40 min; inhibition, % at 12.5 µM; 6,200 tested, 69% active; AID 488917
Casp3 SENP sel – selectivity test for SENP inhibitors: human caspase-3 inhibition. shares compounds with SENP7 inh. purified caspase-3, Z-DEVD-aminoluciferin luminescence, 60 min. inhibition, % at 12.5 µM. 6,200 tested, 60% active. AID 488918;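 active means mean inhibition above about 50%, limit read from the data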;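 further: plate controls were enzyme with DMSO for no effect and wells without caspase-3 for full effect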
SENP luc ctr – interferes with luciferase luminescence in SENP counter-screen. shares compounds with SENP7 inh. Pre-incubated SENP8/Z-RLRGG-aminoluciferin, luciferase luminescence interference. inhibition, % at 12.5 µM. 6,200 tested, 39% active;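 active means mean inhibition above about 50% when retested at one dose, limit read from the data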;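 further: plate controls were DMSO wells with completed reaction for no effect and substrate without enzyme for full effect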
Numbers without * were called inactive; i = inactive; . = no result shown.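 How the source made its calls, unless noted: active means mean inhibition above about 50% in the one-dose retest (limit read from the data); inactive means the rest.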

SMILES	SENP8 block-1	SENP6 block	Apaf1 inhib	UBC13 inh	SENP8 block-2	SENP7 inh	SENP8 conf	SENP6 confirm	SENP7 conf	Casp3 SENP sel	SENP luc ctr
O=C(Nc1ccc(C2SCCS2)cc1)c1ccccc1	53*	50	-23	2	-9	92*	2	2	28	23	7
Brc1ccc(-c2nc3ccccc3s2)s1	95*	95*	16	15	-376	96*	66*	82*	87*	28	67*
C=CCn1c(=O)c2ccccc2n2c(SCC(=O)NC(C)C)nnc12	3	-11	0	6	7	3	.	.	.	.	.
Cc1cnc(C(=O)Nc2ccc(F)cc2)cn1	31	61*	-9	1	10	58*	36	38	74*	81*	27
O=C(/C=C/Nc1ccc(F)c(Cl)c1)c1ccccc1	34	71*	9	-5	-189	65*	19	40	87*	58*	17
CN1C(=O)S/C(=C/c2ccc(OCc3cccc(C(=O)O)c3)cc2)C1=O	78*	92*	-11	-15	-30	57*	62*	67*	58*	16	35
C#CCOCCOCCOCCNc1nc(N2CCN(C(=O)C([C@@H](C)O)n3cc([C@@H](N)CCCCN)nn3)CC2)nc(N2CCN(C(=O)[C@H](CCC(=O)O)n3cc([C@@H](N)CCCCN)nn3)CC2)n1 (some centres undefined)	-11	-11	30	25	9	-3	.	.	.	.	.
O=C(O)C1Cc2ccccc2CN1C(=O)c1ccccc1 (centres undefined)	-2	-2	-7	-2	12	5	.	.	.	.	.
O=C(Oc1ccc2ccccc2c1Br)N1CCCCCC1	78*	90*	16	-3	16	82*	87*	91*	96*	72*	39
O=C(Nc1ccc2nc([C@H]3C[C@H](O)[C@@H](CO)O3)[nH]c2c1)NC(c1ccccc1)c1ccccc1	.	.	.	.	-3	.	.	.	.	.	.
Cc1ccc(C(=O)Nc2ccc3c(c2)OCCO3)o1	30	54*	3	0	8	7	52*	44	80*	82*	62*
O=C(c1ccc(COc2ccc(Cl)cc2)cc1)N1CCCCC1	63*	87*	10	-6	16	75*	81*	78*	91*	60*	66*
Cn1cccc1C(=O)C(=O)Nc1cc(Cl)cc(Cl)c1	67*	73*	-4	-4	24	94*	35	53*	88*	58*	-1
Cc1cccc(-c2nnc(-c3ccc4ccccc4c3)o2)c1	.	.	.	.	-302	.	.	.	.	.	.
Cc1ccc(O)c(/C=N/NC(=O)c2[nH]ncc2Br)c1	89*	77*	-8	8	11	93*	25	21	39	38	42
Cc1ccnc(NS(=O)(=O)c2ccc(NC(=O)C3COc4ccccc4O3)cc2)n1 (centres undefined)	10	15	-4	5	12	11	.	.	.	.	.
Fc1ccc(-n2nnc(-c3cnc4ccccc4c3)n2)cc1	80*	93*	12	0	12	96*	65*	67*	26	61*	33
CC(=O)Nc1ccc2c(c1)nc(CCNC(=O)c1ccco1)n2C	1	-4	1	6	5	-2	.	.	.	.	.
O=C1C=C(NNC(=O)c2ccncc2)CC(c2ccccc2)C1 (centres undefined)	-8	-26	3	-14	-17	-3	.	.	.	.	.
O=Nc1c(-c2c(O)[nH]c3cc(Br)ccc23)[nH]c2ccccc12	8	54*	23	-104	20	53*	17	36	79*	22	4
OC1(c2ccc(Cl)cc2)CCN(Cc2nc(-c3cnccn3)no2)CC1	5	-5	-23	0	-1	-1	.	.	.	.	.
CCc1nnc(NC(=O)c2ccc(S(=O)(=O)N3CCCC3)cc2)s1	2	-8	-1	1	3	-5	.	.	.	.	.
COc1cccc(C(=O)/C=C/Nc2ccc(S(=O)(=O)Nc3onc(C)c3C)cc2)c1	78*	88*	18	-18	-2	58*	68*	67*	86*	68*	25
COc1cccc(C(=O)O/N=C(\N)c2ccccn2)c1	95*	97*	-16	7	4	98*	97*	98*	102*	98*	98*
COc1ccc(-c2cc(=O)c3cc(O)ccc3o2)cc1	53*	69*	-2	10	3	78*	-21	47	87*	73*	47
SMILES	SENP8 block-1	SENP6 block	Apaf1 inhib	UBC13 inh	SENP8 block-2	SENP7 inh	SENP8 conf	SENP6 confirm	SENP7 conf	Casp3 SENP sel	SENP luc ctr
Cc1ccccc1NC(=O)c1cc2ccccc2o1	67*	85*	-10	2	-18	71*	71*	70*	92*	85*	79*
O=C(NC(=O)N1CCN(C(c2ccccc2)c2ccccc2)CC1)c1ccccc1	4	-18	4	-1	32	4	.	.	.	.	.
c1csc(-c2cn3ccc4ccccc4c3n2)c1	80*	89*	7	7	-436	86*	11	90*	99*	82*	84*
CCCn1c(N)cc(=O)n(C)c1=O	2	10	-2	9	4	-4	.	.	.	.	.
COc1ccccc1NC(=O)c1ccc2nc(-c3ccccc3)c(-c3ccccc3)nc2c1	-3	6	7	-1	-1	10	.	.	.	.	.
Fc1cccc2sc(Nc3nc4cc5c(cc4s3)OCCO5)nc12	34	48	-6	-8	-399	1	.	.	.	.	.
CC(O)(c1cccnc1)c1nc(-c2ccc3ccccc3c2)cs1 (centres undefined)	.	.	.	.	5	.	.	.	.	.	.
O=C(Nc1ncc(Cc2ccccc2)s1)c1cccs1	40	53*	12	7	-49	58*	57*	57*	83*	37	53*
O=C1CCn2c1c(O)c1ccccc1c2=O	.	.	.	.	-497	.	.	.	.	.	.
Cc1ccnc(NC(=O)c2ccc3c(c2)OCO3)c1	80*	69*	-4	12	-1	92*	6	87*	98*	96*	87*
CC1(C)C(=O)Nc2ccccc2N1C(=O)COC(=O)c1cccnc1	-10	-20	7	-10	-8	-7	.	.	.	.	.
C=CCn1c2ccccc2c(=O)c2cc(C#CC[C@@H](C)O)ccc21	37	56*	20	-6	i	30	59*	59*	76*	52*	33
